Laboratory results: ChEMBL document CHEMBL1123492, “Carboxyl-modified amino acids and peptides as protease inhibitors” (J Med Chem, 1986)

Experiments:
[1] = tested on: NCC(=O)NC(Cc1ccccc1)C(=O)Nc1ccc([N+](=O)[O-])cc1; test: Michaelis constant against Dipeptidyl aminopeptidase 1
Method in brief: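 Cathepsin C diluted 1:200 daily in ice-cold 50 mM citrate pH 5 with 10 mM cysteamine. Gly-Phe p-nitroanilide hydrolysis at 37 °C read at 405 nm (Δε 9900 M⁻¹ cm⁻¹), started by adding substrate to prewarmed enzyme/inhibitor. Irreversible inhibition: enzyme preincubated with varied inhibitor levels, aliquots diluted into substrate over time. k_app from ln(% activity) vs time; Ki and k2 from 1/k_app vs 1/[I].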

[2] = Michaelis constant against leucine aminopeptidase-C
[3] = Michaelis constant against Leucine aminopeptidase-M

Km [2]	Km [3]	Compound	Km [1]
–	–	Dipeptidyl peptidase 1 (Homo sapiens), P53634	3100 µM
2100 µM	600 µM	CC(C)C[C@H](N)C(=O)Nc1ccc([N+](=O)[O-])cc1	–
